Laboratory results: ChEMBL document CHEMBL1799953, “Backbone cyclic peptide inhibitors of protein kinase B (PKB/Akt)” (J Med Chem, 2011)
Active and inactive are the calls of the source. No cut-off for these calls is given here. *1 amine or outer side, *2 acyl side, *3 side chain or, on linkers, in order; H or OH if unused. Where a SMILES comes first, the peptide text is derived from it. Bridges are numbered along the chain shown (N, C = ends). [ ]: non-standard residue; d: D form. N(6-aminohexyl)Gly = O=C(CN(CCCCCCN[*:3])[*:1])[*:2]; NGly(3-aminopropyl) = O=C(CN(CCCN[*:3])[*:1])[*:2]; N(2-Aminoethyl)Gly = O=C(CN(CCN[*:3])[*:1])[*:2]; Adipoyl = O=C(CCCCC(=O)[*:2])[*:1]; Glutaryl = O=C(CCCC(=O)[*:2])[*:1]; Gly(N-(CH2)6NH2) = NCCCCCCNCC(=O)O; Gly(N-2-aminoethyl) = NCCNCC(=O)O; Cha = N[C@@H](CC1CCCCC1)C(=O)O; Gly(N(CH2)3NH2) = NCCCNCC(=O)O; Suc = O=C(CCC(=O)[*:2])[*:1]; hLeu = CC(C)CC[C@H](N)C(=O)O; Nva = CCC[C@H](N)C(=O)O; Dap = NC[C@H](N)C(=O)O; CO = O=C([*:1])[*:2]; Nlys = NCCCCNCC(=O)O

Each compound was assayed against T1, RAC-alpha serine/threonine-protein kinase (Homo sapiens, UniProt P31749) (assay: Inhibition of Akt using RPRTSSF peptide and [gamma32]ATP at 5 uM by cell-free radioactive assay relative to control).
T1 sequence (P31749 whole entry): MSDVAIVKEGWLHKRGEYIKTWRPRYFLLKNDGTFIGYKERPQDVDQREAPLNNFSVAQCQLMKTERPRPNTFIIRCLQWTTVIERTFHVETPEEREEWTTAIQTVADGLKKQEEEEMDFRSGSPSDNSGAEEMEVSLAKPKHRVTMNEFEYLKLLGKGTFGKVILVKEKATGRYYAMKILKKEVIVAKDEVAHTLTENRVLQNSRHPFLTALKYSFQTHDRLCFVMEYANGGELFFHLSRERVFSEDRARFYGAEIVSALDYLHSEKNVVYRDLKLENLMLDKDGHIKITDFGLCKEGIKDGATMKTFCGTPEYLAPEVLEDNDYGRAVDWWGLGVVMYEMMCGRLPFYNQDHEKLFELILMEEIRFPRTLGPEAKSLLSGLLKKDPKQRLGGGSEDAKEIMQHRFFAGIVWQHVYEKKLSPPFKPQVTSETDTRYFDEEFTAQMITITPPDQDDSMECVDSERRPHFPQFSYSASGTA
In short: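 Cell-free 32P kinase assay: HisΔPHPKBEEEFlag (0.005 units, one-step Ni-NTA partial purification), 50 mM Hepes pH 7.4, 0.1 mM EGTA, 0.1% 2-mercaptoethanol, 10 mM magnesium acetate, 3 μM RPRTSSF substrate, 10 μM [γ32P]ATP (1 μCi/well). Inhibitor at 5 μM. Activity loss expressed as percent of uninhibited reaction.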

| Compound | inhibition |
| --- | --- |
| CCC[C@@H]1NC(=O)[C@H](CCCNC(=N)N)NC(=O)CN(C(=O)[C@@H](N)CCCNC(=N)N)CCCCNC(=O)NCCCCN(CC(N)=O)C(=O)[C@H](CCC(C)C)NC(=O)[C@H](CN)NC(=O)[C@H](Cc2ccc(O)cc2)NC1=O (H-R[Nlys]R[Nva]Y[Dap][hLeu][Nlys]-NH2; linker 2-8 via CO) | 100% |
| CCC[C@@H]1NC(=O)[C@H](CCCNC(=N)N)NC(=O)CN(C(=O)[C@@H](N)CCCNC(=N)N)CCCCCCNC(=O)NCCCCN(CC(N)=O)C(=O)[C@H](CCC(C)C)NC(=O)[C@H](CN)NC(=O)[C@H](Cc2ccc(O)cc2)NC1=O (H-R[N(6-aminohexyl)Gly]R[Nva]Y[Dap][hLeu][Nlys]-NH2; linker 2-8 via CO) | 100% |
| CCC[C@H](NC(=O)[C@H](CCCNC(=N)N)NC(=O)[C@H]1CCCN1C(=O)[C@@H](N)CCCNC(=N)N)C(=O)N[C@@H](Cc1ccc(O)cc1)C(=O)N[C@@H](CN)C(=O)N[C@@H](CCC(C)C)C(N)=O | inactive |
| CCC[C@@H]1NC(=O)[C@H](CCCNC(=N)N)NC(=O)[C@@H]2CCCN2C(=O)[C@H](CCCNC(=N)N)NC(=O)CCC(=O)NCCCCCCN(CC(N)=O)C(=O)[C@H](CCC(C)C)NC(=O)[C@H](CN)NC(=O)[C@H](Cc2ccc(O)cc2)NC1=O (RPR[Nva]Y[Dap][hLeu][N(6-aminohexyl)Gly]-NH2; linker N-8 via Suc) | 25% |
| CCC[C@H](NC(=O)[C@H](CCCNC(=N)N)NC(=O)[C@H](Cc1ccc(O)cc1)NC(=O)[C@@H](N)CCCNC(=N)N)C(=O)N[C@@H](Cc1ccc(O)cc1)C(=O)N[C@@H](CN)C(=O)N[C@@H](CCC(C)C)C(N)=O | 74% |
| CCC[C@H](NC(=O)[C@H](CCCNC(=N)N)NC(=O)[C@H](CC(=O)O)NC(=O)[C@@H](N)CCCNC(=N)N)C(=O)N[C@@H](Cc1ccc(O)cc1)C(=O)N[C@@H](CN)C(=O)N[C@@H](CCC(C)C)C(N)=O | 68% |
| CCC[C@@H]1NC(=O)[C@H](CCCNC(=N)N)NC(=O)[C@@H]2CCCN2C(=O)[C@H](CCCNC(=N)N)NC(=O)CCCCC(=O)NCCCCCCN(CC(N)=O)C(=O)[C@H](CCC(C)C)NC(=O)[C@H](CN)NC(=O)[C@H](Cc2ccc(O)cc2)NC1=O (RPR[Nva]Y[Dap][hLeu][N(6-aminohexyl)Gly]-NH2; linker N-8 via Adipoyl) | 30% |
| CCC[C@@H]1NC(=O)[C@H](CCCNC(=N)N)NC(=O)CN(C(=O)[C@@H](N)CCCNC(=N)N)CCCCNC(=O)NCCCN(CC(N)=O)C(=O)[C@H](CCC(C)C)NC(=O)[C@H](CN)NC(=O)[C@H](Cc2ccc(O)cc2)NC1=O (H-R[Nlys]R[Nva]Y[Dap][hLeu][NGly(3-aminopropyl)]-NH2; linker 2-8 via CO) | 54% |
| CCC[C@@H]1NC(=O)[C@H](CCCNC(=N)N)NC(=O)CN(C(=O)[C@@H](N)CCCNC(=N)N)CCCCCCNC(=O)NCCCCCCN(CC(N)=O)C(=O)[C@H](CCC(C)C)NC(=O)[C@H](CN)NC(=O)[C@H](Cc2ccc(O)cc2)NC1=O (H-R[N(6-aminohexyl)Gly]R[Nva]Y[Dap][hLeu][N(6-aminohexyl)Gly]-NH2; linker 2-8 via CO) | 39% |
| CCC[C@H](NC(=O)[C@H](CCCNC(=N)N)NC(=O)CNCCCCN)C(=O)N[C@@H](Cc1ccc(O)cc1)C(=O)N[C@@H](CN)C(=O)N[C@@H](CCC(C)C)C(=O)N(CCN)CC(N)=O (H-[Nlys]R[Nva]Y[Dap][hLeu][Gly(N-2-aminoethyl)]-NH2) | 66% |
| CCC[C@@H]1NC(=O)[C@H](CCCNC(=N)N)NC(=O)[C@@H]2CCCN2C(=O)[C@H](CCCNC(=N)N)NC(=O)CCCC(=O)NCCCCN(CC(N)=O)C(=O)[C@H](CCC(C)C)NC(=O)[C@H](CN)NC(=O)[C@H](Cc2ccc(O)cc2)NC1=O (RPR[Nva]Y[Dap][hLeu][Nlys]-NH2; linker N-8 via Glutaryl) | 14% |
| CCC[C@@H]1NC(=O)[C@H](CCCNC(=N)N)NC(=O)CN(C(=O)[C@@H](N)CCCNC(=N)N)CCCCCCNC(=O)NCCN(CC(N)=O)C(=O)[C@H](CCC(C)C)NC(=O)[C@H](CN)NC(=O)[C@H](Cc2ccc(O)cc2)NC1=O (H-R[N(6-aminohexyl)Gly]R[Nva]Y[Dap][hLeu][N(2-Aminoethyl)Gly]-NH2; linker 2-8 via CO) | 68% |
| CCC[C@H](NC(=O)[C@H](CCCNC(=N)N)NC(=O)[C@@H](Cc1ccccc1)NC(=O)[C@@H](N)CCCNC(=N)N)C(=O)N[C@@H](Cc1ccc(O)cc1)C(=O)N[C@@H](CN)C(=O)N[C@@H](CCC(C)C)C(N)=O | inactive |
| CCC[C@@H]1NC(=O)[C@H](CCCNC(=N)N)NC(=O)CN(C(=O)[C@@H](N)CCCNC(=N)N)CCCNC(=O)NCCCCN(CC(N)=O)C(=O)[C@H](CCC(C)C)NC(=O)[C@H](CN)NC(=O)[C@H](Cc2ccc(O)cc2)NC1=O (H-R[NGly(3-aminopropyl)]R[Nva]Y[Dap][hLeu][Nlys]-NH2; linker 2-8 via CO) | 92% |
| CCC[C@H](NC(=O)[C@H](CCCNC(=N)N)NC(=O)CNCCCN)C(=O)N[C@@H](Cc1ccc(O)cc1)C(=O)N[C@@H](CN)C(=O)N[C@@H](CCC(C)C)C(=O)N(CCN)CC(N)=O (H-[Gly(N(CH2)3NH2)]R[Nva]Y[Dap][hLeu][Gly(N-2-aminoethyl)]-NH2) | 63% |
| CCC[C@H](NC(=O)[C@H](CCCNC(=N)N)NC(=O)[C@@H](CN)NC(=O)[C@@H](N)CCCNC(=N)N)C(=O)N[C@@H](Cc1ccc(O)cc1)C(=O)N[C@@H](CN)C(=O)N[C@@H](CCC(C)C)C(N)=O | 32% |
| CCC[C@@H]1NC(=O)[C@H](CCCNC(=N)N)NC(=O)[C@@H]2CCCN2C(=O)[C@H](CCCNC(=N)N)NC(=O)CCCC(=O)NCCCCCCN(CC(N)=O)C(=O)[C@H](CCC(C)C)NC(=O)[C@H](CN)NC(=O)[C@H](Cc2ccc(O)cc2)NC1=O (RPR[Nva]Y[Dap][hLeu][N(6-aminohexyl)Gly]-NH2; linker N-8 via Glutaryl) | 32% |

The compounds below were run against T1, RAC-alpha serine/threonine-protein kinase (assay: Inhibition of Akt using RPRTSSF peptide and [gamma32]ATP by cell-free radioactive assay).
In short: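 Same reaction: HisΔPHPKBEEEFlag (0.005 units), 50 mM Hepes pH 7.4, 0.1 mM EGTA, 0.1% 2-mercaptoethanol, 10 mM magnesium acetate, 3 μM RPRTSSF, 10 μM [γ32P]ATP. Peptide stock concentration determined by UV spectrophotometry; reference peptide run in every assay.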

| Compound | IC50 |
| --- | --- |
| CCC[C@H](NC(=O)[C@H](CCCN=C(N)N)NC(=O)CN(CCCCCCN)C(=O)[C@@H](N)CCCN=C(N)N)C(=O)N[C@@H](Cc1ccc(O)cc1)C(=O)N[C@@H](CN)C(=O)N[C@@H](CCC(C)C)C(=O)N(CCCCN)CC(N)=O (H-R[Gly(N-(CH2)6NH2)]R[Nva]Y[Dap][hLeu][Nlys]-NH2) | 160 nM |
| CCC[C@H](NC(=O)[C@H](CCCN=C(N)N)NC(=O)[C@H](CN)NC(=O)[C@@H](N)CCCN=C(N)N)C(=O)N[C@@H](Cc1ccc(O)cc1)C(=O)N[C@@H](CN)C(=O)N[C@@H](CCC(C)C)C(N)=O | 860 nM |
| CCC[C@@H]1NC(=O)[C@H](CCCNC(=N)N)NC(=O)CN(C(=O)[C@@H](N)CCCNC(=N)N)CCCCNC(=O)NCCCCN(CC(N)=O)C(=O)[C@H](CCC(C)C)NC(=O)[C@H](CN)NC(=O)[C@H](Cc2ccc(O)cc2)NC1=O (H-R[Nlys]R[Nva]Y[Dap][hLeu][Nlys]-NH2; linker 2-8 via CO) | 170 nM |
| CCC[C@H](NC(=O)[C@H](CCCN=C(N)N)NC(=O)CN(CCCN)C(=O)[C@@H](N)CCCN=C(N)N)C(=O)N[C@@H](Cc1ccc(O)cc1)C(=O)N[C@@H](CN)C(=O)N[C@@H](CCC(C)C)C(=O)N(CCN)CC(N)=O (H-R[Gly(N(CH2)3NH2)]R[Nva]Y[Dap][hLeu][Gly(N-2-aminoethyl)]-NH2) | 320 nM |
| CCC[C@H](NC(=O)[C@H](CCCN=C(N)N)NC(=O)CN(CCN)C(=O)[C@@H](N)CCCN=C(N)N)C(=O)N[C@@H](Cc1ccc(O)cc1)C(=O)N[C@@H](CN)C(=O)N[C@@H](CCC(C)C)C(=O)N(CCCCN)CC(N)=O (H-R[Gly(N-2-aminoethyl)]R[Nva]Y[Dap][hLeu][Nlys]-NH2) | 176 nM |
| CCC[C@H](NC(=O)[C@H](CCCN=C(N)N)NC(=O)CN(CCN)C(=O)[C@@H](N)CCCN=C(N)N)C(=O)N[C@@H](Cc1ccc(O)cc1)C(=O)N[C@@H](CN)C(=O)N[C@@H](CCC(C)C)C(=O)N(CCCN)CC(N)=O (H-R[Gly(N-2-aminoethyl)]R[Nva]Y[Dap][hLeu][Gly(N(CH2)3NH2)]-NH2) | 250 nM |
| CCC[C@H](NC(=O)[C@H](CCCN=C(N)N)NC(=O)[C@H](CC1CCCCC1)NC(=O)[C@@H](N)CCCN=C(N)N)C(=O)N[C@@H](Cc1ccc(O)cc1)C(=O)N[C@@H](CN)C(=O)N[C@@H](CCC(C)C)C(N)=O (H-R[Cha]R[Nva]Y[Dap][hLeu]-NH2) | 950 nM |
| CCC[C@H](NC(=O)[C@H](CCCN=C(N)N)NC(=O)[C@H](CCCCN)NC(=O)[C@@H](N)CCCN=C(N)N)C(=O)N[C@@H](Cc1ccc(O)cc1)C(=O)N[C@@H](CN)C(=O)N[C@@H](CCC(C)C)C(N)=O | 2150 nM |
| CCC[C@@H]1NC(=O)[C@H](CCCN=C(N)N)NC(=O)CN(C(=O)[C@@H](N)CCCN=C(N)N)CCCCCCNC(=O)NCCCCN(CC(N)=O)C(=O)[C@H](CCC(C)C)NC(=O)[C@H](CN)NC(=O)[C@H](Cc2ccc(O)cc2)NC1=O (H-R[N(6-aminohexyl)Gly]R[Nva]Y[Dap][hLeu][Nlys]-NH2; linker 2-8 via CO) | 280 nM |
| CCC[C@H](NC(=O)[C@H](CCCN=C(N)N)NC(=O)CN(CCCCN)C(=O)[C@@H](N)CCCN=C(N)N)C(=O)N[C@@H](Cc1ccc(O)cc1)C(=O)N[C@@H](CN)C(=O)N[C@@H](CCC(C)C)C(=O)N(CCN)CC(N)=O (H-R[Nlys]R[Nva]Y[Dap][hLeu][Gly(N-2-aminoethyl)]-NH2) | 220 nM |
| CCC[C@@H]1NC(=O)[C@H](CCCN=C(N)N)NC(=O)CN(C(=O)[C@@H](N)CCCN=C(N)N)CCNC(=O)NCCCCN(CC(N)=O)C(=O)[C@H](CCC(C)C)NC(=O)[C@H](CN)NC(=O)[C@H](Cc2ccc(O)cc2)NC1=O (H-R[N(2-Aminoethyl)Gly]R[Nva]Y[Dap][hLeu][Nlys]-NH2; linker 2-8 via CO) | 282 nM |
| CCC[C@H](NC(=O)[C@H](CCCN=C(N)N)NC(=O)CN(CCCCCCN)C(=O)[C@@H](N)CCCN=C(N)N)C(=O)N[C@@H](Cc1ccc(O)cc1)C(=O)N[C@@H](CN)C(=O)N[C@@H](CCC(C)C)C(=O)N(CCN)CC(N)=O (H-R[Gly(N-(CH2)6NH2)]R[Nva]Y[Dap][hLeu][Gly(N-2-aminoethyl)]-NH2) | 320 nM |
| CCC[C@@H]1NC(=O)[C@H](CCCN=C(N)N)NC(=O)CN(C(=O)[C@@H](N)CCCN=C(N)N)CCCNC(=O)NCCCN(CC(N)=O)C(=O)[C@H](CCC(C)C)NC(=O)[C@H](CN)NC(=O)[C@H](Cc2ccc(O)cc2)NC1=O (H-R[NGly(3-aminopropyl)]R[Nva]Y[Dap][hLeu][NGly(3-aminopropyl)]-NH2; linker 2-8 via CO) | 590 nM |
